Laboratory results reported in paper PMC12410913 (Small (Weinheim an Der Bergstrasse, Germany), 2025).
Entries after “also recorded” stand apart in the source; their conditions may differ.

Experiments:
[1] = K114 fluorescence fibrillation assay in PBS alone; type: physicochemical; settings: 20 µM peptide, 1× PBS pH 7.4, 37 °C, 30 minutes
Method in brief: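 K114 was dissolved in DMSO at 10 mM and diluted to 250 µM in water. It was mixed at once with test peptide in 1× PBS pH 7.4 without LPS or LTA and shaken at 120 rpm. Fluorescence was read at ex 360/em 550 nm at 0.5, 1.0 and 2.0 h. Fibrillation was judged by signal above a non‑fibrillating control peptide.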

E. coli ATCC 25 922 = experiment: Field-emission SEM of nanonet morphology; type: cell-based; settings: 40 µM peptide (100 µM E-E13 ASYM), 2 h, MHB, 37 °C
Method in brief: (§1)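 Mid‑log bacteria were diluted in MHB to OD600 0.07, then given test peptide and shaken at 120 rpm. They were pelleted at 6000 g for 6 min, PBS‑washed three times, and fixed overnight at 4 °C in 2.5% glutaraldehyde. Cells were adhered to poly‑L‑lysine coverslips, post‑fixed with 1% OsO4 for 30 min, ethanol‑dehydrated and gold‑coated. Imaging was at 15 000×, with ≥3 fields per sample. Coverage and extensiveness were scored high/moderate/low.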

S. aureus ATCC 29 737 = experiment: Field-emission SEM of nanonet morphology; type: cell-based; settings: 40 µM peptide (100 µM E-E13 ASYM), 2 h, MHB, 37 °C
Method in brief: as §1

[2] = K114 fluorescence fibrillation assay with LPS or LTA; type: physicochemical, E. coli O111:B4 (LPS), S. aureus (LTA); settings: 20 µM peptide, 37 °C
Method in brief: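 A 10 mM DMSO stock of K114 was diluted to 250 µM in water and mixed at once with test peptide plus LPS (E. coli O111:B4) or LTA (S. aureus), with shaking at 120 rpm. K114 fluorescence (ex 360/em 550 nm) was read at 0.5, 1 and 2 h. Results were given as % increase in signal, with a non‑fibrillating control peptide as baseline. Three repeats, mean ± SE.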

BODIPY-Cadaverine = type: binding, E. coli O111:B4 (LPS), S. aureus (LTA); settings: LPS/LTA-BC complexes in 1× PBS pH 7.4, 37 °C, 30 minutes
Method in brief: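 LPS (E. coli O111:B4) or LTA (S. aureus) at 50 µg mL−1 was premixed with 5 µM BODIPY‑cadaverine in 1× PBS pH 7.4 for 30 min at room temperature in the dark. The premix was added 1:1 to two‑fold serial peptide dilutions in PBS, with polymyxin B as control, and shaken at 120 rpm. Fluorescence was read at ex 580/em 620 nm. Occupancy factor and % BC displaced came from sample fluorescence scaled between highest and lowest signals.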

Row | Sequence | Fibrillation (K114 fluorescence) in PBS alone [1] | Nanonet morphology (surface coverage, extensiveness) on E. coli (E. coli ATCC 25 922) | Nanonet morphology (surface coverage, extensiveness) on S. aureus (S. aureus ATCC 29 737) | Fibrillation (K114 fluorescence signal) in response to LPS ([2]; 5 µg mL−1 LPS) | Fibrillation (K114 fluorescence signal) upon LTA binding ([2]; 5 µg mL−1 LTA) | Binding to bacterial PAMPs (BC displaced from LPS or LTA) (BODIPY-Cadaverine)
1 | LKFRFKLTAKFRFKL [diF‐F15] | spontaneously fibrillated in PBS; also recorded: significantly increased the K114 fluorescence signal, even in PBS alone |  |  |  |  | 
2 | LKFRVKLTAKVRFKL [F‐F15] |  | extensive nanonets with moderate surface coverage | extensive nanonets with moderate surface coverage |  |  | 
3 | KFRVKLTAKVRFK [F‐F13] |  | loosely trap E. coli with moderate surface coverage | slightly increased surface coverage on S. aureus but with less extensive nanonets | lower fibrillation in response to LPS | higher in fibrillation upon LTA binding | 
4 | EVRIKLTAKIEVR [E‐E13 ^ASYM] |  | minimal membrane contact and low surface coverage | minimal membrane contact and low surface coverage |  |  | significantly reduced binding to bacterial PAMPs
5 | KLKLKLTAKLKLK [btt1‐3A13] |  | less extensive nanonets with low surface coverage | random aggregated structures |  |  | 
6 | KFRFKLTAKFRFK [diF‐F13] |  | tighter interweaving of nanofibers on the surface of E. coli | formed nanonets similar to F‐F15 and BTT1‐3A |  |  | 
